Laboratory results from ChEMBL document CHEMBL1126553, “Antioxidant and neutrophil-inhibiting properties of new 2-O-methyl-6-(alkylthio)ascorbic acid derivatives” (J Med Chem, 1993).
The source made the active and inactive calls. The rule behind the calls is not given here.

Assays:
Homo sapiens [1] = species on record: Homo sapiens; test: Inhibitory effect on superoxide anion formation of fMLP-stimulated neutrophils at 1 uM by cytochrome c assay; assay type: functional
Homo sapiens [2] = species on record: Homo sapiens; test: Inhibitory effect on superoxide anion formation of fMLP-stimulated neutrophils at 1 uM by cytochrome c assay; Did not inhibit or weakly inhibited; assay type: functional
Rattus norvegicus [3] = species on record: Rattus norvegicus; test: Tested for inhibition of lipid peroxidation in rat liver microsomes; assay type: functional
Summary of the method: (§1)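 Wistar rat liver microsomes (1 mg/mL) in 50 mM potassium phosphate, pH 7.2, with 50 μM ADP and 5 μM […]. Compound or DMSO was preincubated at 25 °C (5 min per methods; legend says 3 min). Peroxidation was started with 1 mM NADPH. After 15 min, malondialdehyde was measured by thiobarbituric acid at 532 nm. Mean ± SEM, n = 3.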

Homo sapiens [4] = species on record: Homo sapiens; test: Inhibition of fMLP-induced oxidative burst in a cell density of 5 x 10 e 5 cells/mL; assay type: functional, cell-based
Homo sapiens [5] = species on record: Homo sapiens; test: Inhibition of fMLP-induced secretion of lysozyme (azurophilic and specific granules); assay type: functional
Homo sapiens [6] = species on record: Homo sapiens; test: Inhibition of fMLP-induced oxidative burst in a cell density of 2 x 10 e 6 cells/mL; assay type: functional, cell-based
Rattus norvegicus [7] = species on record: Rattus norvegicus; test: Inhibition of Fe(2+)/ADP-induced lipid peroxidation of rat liver microsomes; assay type: functional; summary of the method: as §1
Homo sapiens [8] = species on record: Homo sapiens; test: Inhibition of fMLP-stimulated superoxide production in a cell density of 5 x 10 e 6 cells/mL; assay type: functional, cell-based
Homo sapiens [9] = species on record: Homo sapiens; test: Maximum Inhibition of fMLP-stimulated superoxide production in a cell density of 5 x 10 e 6 cells/mL; assay type: functional
[10] = Dissociation constant in aqueous system; assay type: physicochemical
Homo sapiens [11] = species on record: Homo sapiens; test: Maximum inhibition of MLP-induced oxidative burst in a cell density of 2 x 10 e 6 cells/mL; assay type: functional
Homo sapiens [12] = species on record: Homo sapiens; test: Inhibition of fMLP-induced secretion of beta-glucurodinase (azurophilic granules); assay type: functional
Summary of the method: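 Neutrophils at 5 × 10⁶/mL were primed with 5 μg/mL cytochalasin B (4 min, 37 °C), given compound in 0.1% DMSO for 3 min, then 100 nM fMLP for 15 min. Stopped on ice and pelleted. Supernatant β-glucuronidase was assayed with 4-methylumbelliferyl-β-D-glucuronide, pH 4.0, 15 min at 37 °C; fluorescence ex 365/em 460 nm. n = 3.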

[13] = Dissociation constant in aqueous solution; assay type: physicochemical
Homo sapiens [14] = species on record: Homo sapiens; test: Tested for inhibition of fMLP induced secretion of lysozyme from human neutrophil cells; Did not influence or inactive; assay type: functional, cell-based

## CCCCCCCCCCCCCCCCCCSCC(O)C1OC(O)=C(OC)C1=O (stereo not drawn)
Homo sapiens [1]
  inhibition at 1 µM: 40%

## CCCCCCCCCCCCSCC(O)C1OC(O)=C(OC)C1=O (stereo not drawn)
Homo sapiens [2]
  inhibition: Did not inhibit or weakly inhibited
Rattus norvegicus [3]
  IC50: 2500 nM

## CCCCCCCCCCCCCCCCSCC(O)C1OC(=O)C(OC)=C1OC (stereo not drawn)
Homo sapiens [2]
  inhibition: Did not inhibit or weakly inhibited

## CCCCCCCCCCCCCCCCSCC(O)C1OC(O)=C(OC)C1=O (stereo not drawn)
Homo sapiens [4]
  IC50: 600 nM
Homo sapiens [5]
  IC50: 2500 nM
Homo sapiens [6]
  IC50: 1250 nM
Homo sapiens [1]
  inhibition at 1 µM: 80%
Rattus norvegicus [7]
  IC50: 2000 nM
Homo sapiens [8]
  IC50: 3700 nM
Homo sapiens [9]
  Max inhibition concentration: 10 µM
[10]
  pKa: 3.32
Homo sapiens [11]
  Max inhibition concentration: 5 µM
Homo sapiens [12]
  IC50: 7000 nM

## CCCCCCCCSCC(O)C1OC(O)=C(OC)C1=O (stereo not drawn)
Homo sapiens [2]
  inhibition: Did not inhibit or weakly inhibited

## COC1=C(O)OC(C(O)CSc2ccccc2)C1=O (stereo not drawn)
Homo sapiens [2]
  inhibition: Did not inhibit or weakly inhibited

## CCCCCCCCCCCCCCCCSCC(O)C1OC(=O)C(O)=C1OC (stereo not drawn)
[13]
  pKa: 7.7
Homo sapiens [14]
  inhibition: inactive
